# Where “and” joins values, the source holds several entries; their conditions need not be identical. Equal entries are not always repeated.
# Tested on: U2OS
# Assay: Multiplex assay against U2OS
# Format: toxicity, cell-based
# Conditions: human
# In short: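 Compound was added to live cells that had been stained at seeding with Hoechst33342, BioTracker Green Microtubule Cytoskeleton Dye, MitoTracker Red and Annexin V Alexa Fluor 680, and imaging followed on a CQ1 microscope at 37°C and 5% CO2. CellPathfinder machine-learning gating divided cells into Hoechst high-intensity objects or normal cells, normal cells into healthy, pyknosed or fragmented nuclei, and pyknosed cells into mitotic or apoptotic. Tubulin, mitochondrial-mass and membrane-permeability phenotypes are per cents of healthy-nucleus cells.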
# [1] = 12 h, 1 µM, compound concentration 1 uM
# [2] = 12 h, 10 µM, compound concentration 10 uM
# [3] = 24 h, 1 µM, compound concentration 1 uM
# [4] = 24 h, 10 µM, compound concentration 10 uM
# [5] = 48 h, 1 µM, compound concentration 1 uM
# [6] = 48 h, 10 µM, compound concentration 10 uM
compound,measurement,setting,value
CC(N)C1CCC(C(=O)Nc2ccncc2)CC1 (centres undefined),Population Apoptotic (%),[1],33.33% and 18.75%
same,Population Fragmented Nuclei (%),[1],1.02% and 1.57%
same,Population Healthy Nuclei (%),[1],90.39% and 81.68%
same,Population Hoechst High Intensity Objects (%),[1],0%
same,Population Membrane Permeable-Phenotype (%),[1],0.68% and 1.28%
same,Population Mitochondria Different-Phenotype (%),[1],0.68% and 3.21%
same,Population Mitotic Cells (%),[1],66.67% and 81.25%
same,Population Normal (%),[1],100%
same,Population Pyknosed Nuclei (%),[1],8.59% and 16.75%
same,Population Tubulin-Different-Phenotype (%),[1],0.23% and 0.64%
same,Total Cell Count,[1],489 and 191
same,Population Apoptotic (%),[2],31.03% and 27.78%
same,Population Fragmented Nuclei (%),[2],0.73% and 1.2%
same,Population Healthy Nuclei (%),[2],92.2% and 87.95%
same,Population Hoechst High Intensity Objects (%),[2],0%
same,Population Membrane Permeable-Phenotype (%),[2],1.32% and 1.37%
same,Population Mitochondria Different-Phenotype (%),[2],0% and 11.64%
same,Population Mitotic Cells (%),[2],68.97% and 72.22%
same,Population Normal (%),[2],100%
same,Population Pyknosed Nuclei (%),[2],7.07% and 10.84%
same,Population Tubulin-Different-Phenotype (%),[2],0.79% and 0.68%
same,Total Cell Count,[2],410 and 166
same,Population Apoptotic (%),[3],41.18% and 41.67%
same,Population Fragmented Nuclei (%),[3],2.2% and 3.47%
same,Population Healthy Nuclei (%),[3],90.32% and 87.26%
same,Population Hoechst High Intensity Objects (%),[3],0%
same,Population Membrane Permeable-Phenotype (%),[3],0.65% and 1.33%
same,Population Mitochondria Different-Phenotype (%),[3],0.16% and 3.1%
same,Population Mitotic Cells (%),[3],58.82% and 58.33%
same,Population Normal (%),[3],100%
same,Population Pyknosed Nuclei (%),[3],7.48% and 9.27%
same,Population Tubulin-Different-Phenotype (%),[3],0.81% and 0.88%
same,Total Cell Count,[3],682 and 259
same,Population Apoptotic (%),[4],32.08% and 28.57%
same,Population Fragmented Nuclei (%),[4],1.38% and 0%
same,Population Healthy Nuclei (%),[4],89.48% and 85.29%
same,Population Hoechst High Intensity Objects (%),[4],0%
same,Population Membrane Permeable-Phenotype (%),[4],0.19% and 1.48%
same,Population Mitochondria Different-Phenotype (%),[4],0.19% and 6.9%
same,Population Mitotic Cells (%),[4],67.92% and 71.43%
same,Population Normal (%),[4],100%
same,Population Pyknosed Nuclei (%),[4],9.14% and 14.71%
same,Population Tubulin-Different-Phenotype (%),[4],0.19% and 0.49%
same,Total Cell Count,[4],580 and 238
same,Population Apoptotic (%),[5],48.51% and 53.33%
same,Population Fragmented Nuclei (%),[5],2.96% and 2.17%
same,Population Healthy Nuclei (%),[5],89.37% and 88.07%
same,Population Hoechst High Intensity Objects (%),[5],0%
same,Population Membrane Permeable-Phenotype (%),[5],1.02% and 1.48%
same,Population Mitochondria Different-Phenotype (%),[5],0.08% and 2.46%
same,Population Mitotic Cells (%),[5],51.49% and 46.67%
same,Population Normal (%),[5],100%
same,Population Pyknosed Nuclei (%),[5],7.67% and 9.76%
same,Population Tubulin-Different-Phenotype (%),[5],0.51% and 0.25%
same,Total Cell Count,[5],1317 and 461
same,Population Apoptotic (%),[6],45.33% and 46.15%
same,Population Fragmented Nuclei (%),[6],3.3% and 1%
same,Population Healthy Nuclei (%),[6],89.84% and 86%
same,Population Hoechst High Intensity Objects (%),[6],0.18% and 0%
same,Population Membrane Permeable-Phenotype (%),[6],0.82% and 1.45%
same,Population Mitochondria Different-Phenotype (%),[6],0.1% and 4.94%
same,Population Mitotic Cells (%),[6],54.67% and 53.85%
same,Population Normal (%),[6],99.82% and 100%
same,Population Pyknosed Nuclei (%),[6],6.87% and 13%
same,Population Tubulin-Different-Phenotype (%),[6],0.1% and 0.29%
same,Total Cell Count,[6],1094 and 400
C=CC(=O)N1CCC[C@@H](n2nc(C(=O)Nc3ccc(CC(=O)N(C)C)c(C)c3C)c3c(N)ncnc32)C1,Population Apoptotic (%),[1],31.58% and 48.15%
same,Population Fragmented Nuclei (%),[1],2.15% and 3.28%
same,Population Healthy Nuclei (%),[1],88.76% and 81.97%
same,Population Hoechst High Intensity Objects (%),[1],0%
same,Population Membrane Permeable-Phenotype (%),[1],1.08% and 0.67%
same,Population Mitochondria Different-Phenotype (%),[1],0.54% and 8.67%
same,Population Mitotic Cells (%),[1],68.42% and 51.85%
same,Population Normal (%),[1],100%
same,Population Pyknosed Nuclei (%),[1],9.09% and 14.75%
same,Population Tubulin-Different-Phenotype (%),[1],1.08% and 0%
same,Total Cell Count,[1],418 and 183
same,Population Apoptotic (%),[2],42.86% and 45.45%
same,Population Fragmented Nuclei (%),[2],1.65% and 3.24%
same,Population Healthy Nuclei (%),[2],88.47% and 84.86%
same,Population Hoechst High Intensity Objects (%),[2],0.23% and 0%
same,Population Mitotic Cells (%),[2],57.14% and 54.55%
same,Population Normal (%),[2],99.77% and 100%
same,Population Pyknosed Nuclei (%),[2],9.88% and 11.89%
same,Population Tubulin-Different-Phenotype (%),[2],0.27% and 3.82%
same,Total Cell Count,[2],426 and 185
same,Population Apoptotic (%),[3],37.21% and 57.14%
same,Population Fragmented Nuclei (%),[3],1.84% and 1.69%
same,Population Healthy Nuclei (%),[3],90.24% and 83.47%
same,Population Hoechst High Intensity Objects (%),[3],0.18% and 0%
same,Population Membrane Permeable-Phenotype (%),[3],0.41% and 2.54%
same,Population Mitochondria Different-Phenotype (%),[3],0.41% and 6.6%
same,Population Mitotic Cells (%),[3],62.79% and 42.86%
same,Population Normal (%),[3],99.82% and 100%
same,Population Pyknosed Nuclei (%),[3],7.92% and 14.83%
same,Population Tubulin-Different-Phenotype (%),[3],1.02% and 0%
same,Total Cell Count,[3],544 and 236
same,Population Apoptotic (%),[4],57.14% and 50%
same,Population Fragmented Nuclei (%),[4],2.56% and 2.27%
same,Population Healthy Nuclei (%),[4],87.18% and 86.82%
same,Population Hoechst High Intensity Objects (%),[4],0%
same,Population Membrane Permeable-Phenotype (%),[4],1.47% and 8.38%
same,Population Mitotic Cells (%),[4],42.86% and 50%
same,Population Normal (%),[4],100%
same,Population Pyknosed Nuclei (%),[4],10.26% and 10.91%
same,Population Tubulin-Different-Phenotype (%),[4],0.84% and 2.62%
same,Total Cell Count,[4],546 and 220
same,Population Apoptotic (%),[5],38.38% and 67.35%
same,Population Fragmented Nuclei (%),[5],2.8% and 4.6%
same,Population Healthy Nuclei (%),[5],87.64% and 82.86%
same,Population Hoechst High Intensity Objects (%),[5],0%
same,Population Membrane Permeable-Phenotype (%),[5],0.66% and 2.16%
same,Population Mitochondria Different-Phenotype (%),[5],0.11% and 7.41%
same,Population Mitotic Cells (%),[5],61.62% and 32.65%
same,Population Normal (%),[5],100%
same,Population Pyknosed Nuclei (%),[5],9.56% and 12.53%
same,Population Tubulin-Different-Phenotype (%),[5],0.66% and 0.31%
same,Total Cell Count,[5],1036 and 391
same,Population Apoptotic (%),[6],50.48% and 54.35%
same,Population Fragmented Nuclei (%),[6],1.98% and 2.5%
same,Population Healthy Nuclei (%),[6],87.11% and 83.12%
same,Population Hoechst High Intensity Objects (%),[6],0.1% and 0.31%
same,Population Membrane Permeable-Phenotype (%),[6],1.07% and 3.01%
same,Population Mitochondria Different-Phenotype (%),[6],0.12% and 6.02%
same,Population Mitotic Cells (%),[6],49.52% and 45.65%
same,Population Normal (%),[6],99.9% and 99.69%
same,Population Pyknosed Nuclei (%),[6],10.91% and 14.37%
same,Population Tubulin-Different-Phenotype (%),[6],0.95% and 1.5%
same,Total Cell Count,[6],963 and 321
"CCCn1c(=O)c2[nH]c(C3CCCC3)nc2n(CCC)c1=O [1,3-DIPROPYL-8-CYCLOPENTYLXANTHINE [DPCPX]]",Population Apoptotic (%),[1],87% and 93%
same,Population Fragmented Nuclei (%),[1],25% and 15%
same,Population Healthy Nuclei (%),[1],64% and 72%
same,Population Hoechst High Intensity Objects (%),[1],1% and 0%
same,Population Membrane Permeable-Phenotype (%),[1],1% and 7%
same,Population Mitochondria Different-Phenotype (%),[1],3% and 4%
same,Population Mitotic Cells (%),[1],12% and 6%
same,Population Normal (%),[1],98% and 100%
same,Population Pyknosed Nuclei (%),[1],9% and 12%
same,Population Tubulin-Different-Phenotype (%),[1],1% and 5%
same,Total Cell Count,[1],250 and 125
same,Population Apoptotic (%),[2],68% and 100%
same,Population Fragmented Nuclei (%),[2],30% and 21%
same,Population Healthy Nuclei (%),[2],60% and 69%
same,Population Hoechst High Intensity Objects (%),[2],2% and 3%
same,Population Membrane Permeable-Phenotype (%),[2],5% and 6%
same,Population Mitochondria Different-Phenotype (%),[2],1% and 9%
same,Population Normal (%),[2],97% and 96%
same,Population Pyknosed Nuclei (%),[2],9% and 8%
same,Population Tubulin-Different-Phenotype (%),[2],3%
same,Total Cell Count,[2],206 and 96
same,Population Apoptotic (%),[3],83% and 87%
same,Population Fragmented Nuclei (%),[3],24% and 13%
same,Population Healthy Nuclei (%),[3],68% and 74%
same,Population Hoechst High Intensity Objects (%),[3],3% and 2%
same,Population Membrane Permeable-Phenotype (%),[3],5% and 8%
same,Population Mitochondria Different-Phenotype (%),[3],3%
same,Population Mitotic Cells (%),[3],16% and 12%
same,Population Normal (%),[3],96% and 97%
same,Population Pyknosed Nuclei (%),[3],7% and 11%
same,Population Tubulin-Different-Phenotype (%),[3],4%
same,Total Cell Count,[3],261 and 138
same,Population Apoptotic (%),[4],89% and 100%
same,Population Fragmented Nuclei (%),[4],27% and 21%
same,Population Healthy Nuclei (%),[4],64% and 71%
same,Population Hoechst High Intensity Objects (%),[4],2% and 4%
same,Population Membrane Permeable-Phenotype (%),[4],7% and 3%
same,Population Mitochondria Different-Phenotype (%),[4],0% and 3%
same,Population Mitotic Cells (%),[4],10% and 0%
same,Population Normal (%),[4],97% and 95%
same,Population Pyknosed Nuclei (%),[4],8% and 6%
same,Population Tubulin-Different-Phenotype (%),[4],0%
same,Total Cell Count,[4],234 and 120
same,Population Apoptotic (%),[5],86% and 92%
same,Population Fragmented Nuclei (%),[5],20% and 17%
same,Population Healthy Nuclei (%),[5],69%
same,Population Hoechst High Intensity Objects (%),[5],1% and 2%
same,Population Membrane Permeable-Phenotype (%),[5],3% and 8%
same,Population Mitochondria Different-Phenotype (%),[5],1% and 4%
same,Population Mitotic Cells (%),[5],13% and 8%
same,Population Normal (%),[5],98% and 97%
same,Population Pyknosed Nuclei (%),[5],10% and 13%
same,Population Tubulin-Different-Phenotype (%),[5],2% and 3%
same,Total Cell Count,[5],364 and 196
same,Population Apoptotic (%),[6],77% and 100%
same,Population Fragmented Nuclei (%),[6],24% and 19%
same,Population Healthy Nuclei (%),[6],62% and 73%
same,Population Hoechst High Intensity Objects (%),[6],2% and 3%
same,Population Membrane Permeable-Phenotype (%),[6],4% and 5%
same,Population Mitochondria Different-Phenotype (%),[6],1% and 3%
same,Population Mitotic Cells (%),[6],22% and 0%
same,Population Normal (%),[6],97% and 96%
same,Population Pyknosed Nuclei (%),[6],12% and 6%
same,Population Tubulin-Different-Phenotype (%),[6],3% and 0%
same,Total Cell Count,[6],322 and 165

# Reference: ChEMBL document CHEMBL5724801, “EUbOPEN Chemogenomics Library - Multiplex” (2024)
